Test results: ChEMBL document CHEMBL1144840, “Tetrazole based amides as growth hormone secretagogues” (Bioorg Med Chem Lett, 2008)

Tests used:
[1] = molecular target: Growth hormone secretagogue receptor type 1 (Homo sapiens, UniProt Q92847); assay: Agonist activity at human GHS receptor expressed in H4 cells by FLIPR assay; assay type: functional, cell-based
[2] = test system: Rattus norvegicus; assay: Stimulation of growth hormone release in rat at 0.17 umol/kg, iv relative to control; assay type: functional
Summary of the method: (§1)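 Fasted male Wistar rats (200–250 g) were anesthetized with ketamine 30 mg/kg plus xylazine 10 mg/kg ip. They were dosed iv at 10 mL/kg in vehicle (10% ethanol, […] V/V), five rats per group. Aortic blood was drawn 15 min post-dose, and plasma rat GH was measured by radioimmunoassay. Results are given as % GH increase ± SEM versus vehicle control.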

[3] = test system: Rattus norvegicus; assay: Stimulation of growth hormone release in rat at 0.017 umol/kg, iv relative to control; assay type: functional; summary of the method: as §1
[4] = test system: Rattus norvegicus; assay: Stimulation of growth hormone release in rat at 0.052 umol/kg, iv relative to control; assay type: functional; summary of the method: as §1

Growth hormone secretagogue receptor type 1, sequence (Q92847 whole entry): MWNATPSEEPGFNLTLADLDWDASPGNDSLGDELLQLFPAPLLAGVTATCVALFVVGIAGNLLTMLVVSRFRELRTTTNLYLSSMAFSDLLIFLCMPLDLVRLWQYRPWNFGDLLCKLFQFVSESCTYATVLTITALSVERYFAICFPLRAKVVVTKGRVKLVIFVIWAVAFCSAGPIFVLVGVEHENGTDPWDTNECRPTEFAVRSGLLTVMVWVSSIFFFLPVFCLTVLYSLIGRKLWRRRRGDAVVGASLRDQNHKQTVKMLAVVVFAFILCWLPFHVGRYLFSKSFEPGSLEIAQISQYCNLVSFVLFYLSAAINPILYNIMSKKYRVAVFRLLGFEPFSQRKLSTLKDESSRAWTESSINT

SMILES | EC50 [1] [nM] | Intrinsic activity [1] [%] | Activity [2] [%] | Activity [3] [%] | Activity [4] [%]
CC(C)(N)C(=O)N[C@H](COCc1ccccc1)c1nnnn1CCNC(=O)CCCCO | 4.4 | > 85 | 722 | – | –
CC(C)(N)C(=O)N[C@H](COCc1ccccc1)c1nnnn1CCOc1ccccc1C(=O)NCCO | 11 | > 85 | – | – | –
CC(C)(N)C(=O)N[C@H](COCc1ccccc1)c1nnnn1CCCC(=O)NCCCCCO | 1.3 | > 85 | – | – | –
CC(C)(N)C(=O)N[C@H](COCc1ccccc1)c1nnnn1CCOc1cccc(C(=O)NCCO)c1 | 8.4 | > 85 | – | – | –
CC(C)(N)C(=O)N[C@H](COCc1ccccc1)c1nnnn1CCCC(=O)NCCSCCO | 0.2 | > 85 | – | – | –
CC(C)(N)C(=O)N[C@H](COCc1ccccc1)c1nnnn1CCCC(=O)NCCc1ccccc1 | 23 | > 85 | – | – | –
CC(C)(N)C(=O)N[C@H](COCc1ccccc1)c1nnnn1CCNC(=O)CCc1cccc(O)c1 | 0.64 | > 85 | – | – | –
CN(CCc1cccc(S(=O)(=O)CCO)c1)C(=O)CCCn1nnnc1[C@@H](COCc1ccccc1)NC(=O)C(C)(C)N | 2.9 | > 85 | – | – | –
CC(C)(N)C(=O)N[C@H](COCc1ccccc1)c1nnnn1CCCC(=O)NCCCc1ccccc1 | 33 | > 85 | – | – | –
CC(C)(N)C(=O)N[C@H](COCc1ccccc1)c1nnnn1CCOc1cccc(C(=O)NCCCCO)c1 | 3 | > 85 | – | – | –
CCCCCCCC(=O)OC[C@H](NC(=O)CNC(=O)[C@@H](N)CCCNC(=N)N)C(=O)N[C@@H](CO)C(=O)N[C@@H](Cc1ccccc1)C(=O)N[C@@H](CC(C)C)C(=O)N[C@@H](CO)C(=O)N1CCC[C@H]1C(=O)N[C@@H](CCC(=O)O)C(=O)N[C@@H](Cc1cnc[nH]1)C(=O)N[C@@H](CCC(N)=O)C(=O)N[C@@H](CCCCN)C(=O)N[C@@H](C)C(=O)N[C@@H](CCC(N)=O)C(=O)N[C@@H](CCC(N)=O)C(=O)N[C@@H](CCCNC(=N)N)C(=O)N[C@@H](CCCCN)C(=O)N[C@@H](CCC(=O)O)C(=O)N[C@@H](CO)C(=O)N[C@@H](CCCCN)C(=O)N[C@@H](CCCCN)C(=O)N1CCC[C@H]1C(=O)N1CCC[C@H]1C(=O)N[C@@H](C)C(=O)N[C@@H](CCCCN)C(=O)N[C@@H](CC(C)C)C(=O)N[C@@H](CCC(N)=O)C(=O)N1CCC[C@H]1C(=O)O | – | > 85 | – | – | –
CC(C)(N)C(=O)N[C@H](COCc1ccccc1)c1nnnn1CCCC(=O)NCCCCCCO | 0.6 | > 85 | 522 | – | –
CC(C)(N)C(=O)N[C@H](COCc1ccccc1)c1nnnn1CCOc1ccccc1C(=O)NCCCCO | 0.9 | > 85 | – | – | –
CC(C)(N)C(=O)N[C@H](COCc1ccccc1)c1nnnn1CCOC(=O)NCCCCO | – | > 85 | 264 | – | –
CC(C)(N)C(=O)N[C@H](COCc1ccccc1)c1nnnn1CCCC(=O)NCCC(=O)O | 204 | > 85 | – | – | –
CC(C)(N)C(=O)N[C@H](COCc1ccccc1)c1nnnn1CCCC(=O)NCCN1CCNC1=O | 3.3 | > 85 | – | – | –
CC(C)(N)C(=O)N[C@H](COCc1ccccc1)c1nnnn1CCCC(=O)NCc1ccccc1 | 32 | > 85 | – | – | –

SMILES | EC50 [1] [nM] | Intrinsic activity [1] [%] | Activity [2] [%] | Activity [3] [%] | Activity [4] [%]
CC(C)(N)C(=O)N[C@H](COCc1ccccc1)c1nnnn1CCCC(=O)NCCc1cccc(S(=O)(=O)CCO)c1 | 105 | > 85 | – | – | –
CC(C)(N)C(=O)N[C@H](COCc1ccccc1)c1nnnn1CCCC(=O)NCCS(C)(=O)=O | 4.1 | > 85 | – | – | –
CC(C)(N)C(=O)N[C@H](COCc1ccccc1)c1nnnn1CCCC(=O)NCCO | 40 | > 85 | – | – | –
CC(C)(N)C(=O)N[C@H](COCc1ccccc1)c1nnnn1CCCC(=O)NCCS(N)(=O)=O | 1.4 | > 85 | 408 | – | –
CC(C)(N)C(=O)N[C@H](COCc1ccccc1)c1nnnn1CCCC(=O)NCCCCO | 1.8 | > 85 | – | – | –
CC(C)(N)C(=O)N[C@H](COCc1ccccc1)c1nnnn1CCCC(=O)NCCS(=O)(=O)CCO | 0.2 | > 85 | 1290 | 398 | 956
CC(C)(N)C(=O)N[C@H](COCc1ccccc1)c1nnnn1CCCC(=O)NCC(F)(F)F | 26 | > 85 | – | – | –
CC(C)(N)C(=O)N[C@H](COCc1ccccc1)c1nnnn1CCCC(=O)NCCOCCO | 0.7 | > 85 | – | – | –
CCCCNC(=O)CCCn1nnnc1[C@@H](COCc1ccccc1)NC(=O)C(C)(C)N | – | > 85 | – | – | –
CN(CCc1cccc(O)c1)C(=O)CCCn1nnnc1[C@@H](COCc1ccccc1)NC(=O)C(C)(C)N | 3.1 | > 85 | – | – | –
CC(C)(N)C(=O)N[C@H](COCc1ccccc1)c1nnnn1CCCC(=O)NCCCO | 27 | > 85 | – | – | –
CC(C)(N)C(=O)N[C@H](COCc1ccccc1)c1nnnn1CCNC(=O)CCS(C)(=O)=O | 14.7 | > 85 | – | – | –
CCOC(=O)CCNC(=O)CCCn1nnnc1[C@@H](COCc1ccccc1)NC(=O)C(C)(C)N | 140 | > 85 | – | – | –
CC(C)(N)C(=O)N[C@H](COCc1ccccc1)c1nnnn1CCCC(=O)N[C@H]1CC[C@H](O)CC1 | 521 | > 85 | – | – | –
CC(C)(N)C(=O)N[C@H](COCc1ccccc1)c1nnnn1CCCC(=O)NCCc1cccc(O)c1 | 0.2 | > 85 | 606 | – | –
CC(C)(N)C(=O)N[C@H](COCc1ccccc1)c1nnnn1CCCC(=O)Nc1ccccc1 | 70 | > 85 | – | – | –
CC(C)(N)C(=O)N[C@H](COCc1ccccc1)c1nnnn1CCCC(=O)NCCC(N)=O | 7.6 | > 85 | – | – | –
